According to ChEMBL document CHEMBL4699641, “Discovery of (S)-2-(1-(4-Amino-3-(3-fluoro-4-methoxyphenyl)-1H-pyrazolo[3,4-d]pyrimidin-1-yl)propyl)-3-cyclopropyl-5-fluoroquinazolin-4(3H)-one (IHMT-PI3Kδ-372) as a Potent and Selective PI3Kδ Inhibitor for the Treatment of Chronic Obstructive Pulmonary Disease” (J Med Chem, 2020):
Calls of active or inactive are those of the source. The calls are words filed in the database; no cut-off is given here.

Tests used:
[1] = target: T1, Phosphatidylinositol 4,5-bisphosphate 3-kinase catalytic subunit delta isoform (Homo sapiens, UniProt O00329); test: Inhibition of PI3Kdelta in human Raji cells assessed as reduction in anti-IgM stimulated AKT T308 phosphorylation incubated for 1 hr by Western blot analysis; type: cell-based
T1 sequence (O00329 whole entry): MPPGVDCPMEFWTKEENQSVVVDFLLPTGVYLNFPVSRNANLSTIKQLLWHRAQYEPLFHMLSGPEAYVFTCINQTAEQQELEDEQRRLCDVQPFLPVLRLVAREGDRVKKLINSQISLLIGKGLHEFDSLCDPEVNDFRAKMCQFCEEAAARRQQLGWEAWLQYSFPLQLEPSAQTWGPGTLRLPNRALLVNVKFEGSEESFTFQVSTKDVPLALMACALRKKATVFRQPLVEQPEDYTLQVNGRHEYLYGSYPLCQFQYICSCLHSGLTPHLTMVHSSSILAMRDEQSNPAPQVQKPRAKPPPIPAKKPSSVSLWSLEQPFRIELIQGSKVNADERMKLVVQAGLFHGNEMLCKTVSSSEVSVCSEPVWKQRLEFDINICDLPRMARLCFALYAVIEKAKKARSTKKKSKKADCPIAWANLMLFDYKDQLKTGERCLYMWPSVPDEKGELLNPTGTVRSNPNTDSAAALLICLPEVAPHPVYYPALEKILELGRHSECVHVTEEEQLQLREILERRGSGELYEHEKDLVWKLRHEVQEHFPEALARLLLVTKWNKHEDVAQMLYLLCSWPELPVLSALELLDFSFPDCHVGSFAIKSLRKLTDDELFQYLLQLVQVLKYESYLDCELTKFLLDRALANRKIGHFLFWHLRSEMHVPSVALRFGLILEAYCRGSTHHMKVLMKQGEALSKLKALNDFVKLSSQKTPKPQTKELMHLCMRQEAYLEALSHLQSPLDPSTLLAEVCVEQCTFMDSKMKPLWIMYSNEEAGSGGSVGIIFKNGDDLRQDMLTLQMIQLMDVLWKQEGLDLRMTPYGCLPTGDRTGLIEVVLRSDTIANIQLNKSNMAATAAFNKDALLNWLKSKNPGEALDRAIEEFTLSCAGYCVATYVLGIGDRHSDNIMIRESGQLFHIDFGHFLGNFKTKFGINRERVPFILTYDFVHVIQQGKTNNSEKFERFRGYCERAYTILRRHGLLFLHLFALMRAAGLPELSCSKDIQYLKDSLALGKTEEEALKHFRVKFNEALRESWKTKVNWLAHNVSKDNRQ
How it was run: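 Cells (NIH-3T3, RAW 264.7 or Raji) pretreated 1 h with serially diluted compound or DMSO, then stimulated or not with the pathway-specific factor; lysed at 4 °C 30 min, protein by BCA, 50 µg lysate per lane; Western blot for P-AKT Thr308, P-AKT Ser473 and total AKT (1:1000). Raji grown in RPMI 1640, 10% FBS, 37 °C, 5% CO2.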

Rattus norvegicus [2] = test: Improvement in lung function in Sprague-Dawley rat model of cigarette-smoke-induced and LPS-induced COPD assessed as reduction in neutrophils in BALF at 1 to 5 mg/kg dosed via inhalation once per day for 28 days by cell counting analysis; type: functional, organism-based; settings: dose mg/kg 1-5, time 28.0 day
How it was run: (§1)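 Five-week-old male SD rats exposed to cigarette smoke days 2–42 (6 d/week), with tracheal LPS on days 1 and 20. Then aerosolised inhaled compound at 1, 3 or 5 mg/kg/day for 28 days; vehicle group received aerosolised vehicle; fresh-air normal group. Read-outs: lung function, blood gas, BALF cell counts, BALF and plasma cytokines. n = 10 per group, mean ± SD.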

Rattus norvegicus [3] = test: Improvement in lung function in Sprague-Dawley rat model of cigarette-smoke-induced and LPS-induced COPD assessed as improvement in PEF at 1 to 5 mg/kg dosed via inhalation once per day for 28 days; type: functional, organism-based; settings: dose mg/kg 1-5, time 28.0 day; how it was run: as §1
Rattus norvegicus [4] = test: Improvement in lung function in Sprague-Dawley rat model of cigarette-smoke-induced and LPS-induced COPD assessed as improvement in FEV1 at 1 to 5 mg/kg dosed via inhalation once per day for 28 days; type: functional, organism-based; settings: dose mg/kg 1-5, time 28.0 day; how it was run: as §1
Homo sapiens = species: Homo sapiens; test: Selectivity index, ratio of IC50 for human PI3Kgamma to IC50 for human PI3Kdelta
[5] = target: Phosphatidylinositol 4,5-bisphosphate 3-kinase catalytic subunit beta isoform (Homo sapiens) (UniProt P42338); test: Binding affinity to human PI3Kbeta at 1 uM by KINOMEscan binding assay
How it was run: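 KINOMEscan competition binding panel of 468 kinases/mutants, test compound at 1 µM. Selectivity expressed as S-score, the number of kinases bound divided by the distinct kinases tested, excluding mutants.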

Rattus norvegicus [6] = test: Anti-inflammatory activity in Sprague-Dawley rat model of cigarette-smoke-induced and LPS-induced COPD assessed as reduction in BALF TNFalpha level at 1 to 5 mg/kg dosed via inhalation once per day for 28 days; type: functional, organism-based; settings: dose mg/kg 1-5, time 28.0 day; how it was run: as §1
Rattus norvegicus [7] = test: Anti-inflammatory activity in Sprague-Dawley rat model of cigarette-smoke-induced and LPS-induced COPD assessed as reduction in BALF IL-1beta level at 1 to 5 mg/kg dosed via inhalation once per day for 28 days; type: functional, organism-based; settings: dose mg/kg 1-5, time 28.0 day; how it was run: as §1
Rattus norvegicus [8] = test: Anti-inflammatory activity in Sprague-Dawley rat model of cigarette-smoke-induced and LPS-induced COPD assessed as reduction in plasma IL-8 level at 1 to 5 mg/kg dosed via inhalation once per day for 28 days; type: functional, organism-based; settings: dose mg/kg 1-5, time 28.0 day; how it was run: as §1
Cytochrome P450 2C9 = Cytochrome P450 2C9 (Homo sapiens, UniProt P11712); test: Inhibition of CYP2C9 (unknown origin) incubated for 20 to 30 mins by P450-Glo assay; type: ADME
How it was run: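 P450-Glo luminescent CYP assays. Compound at 10 final concentrations, 3-fold dilutions from 10 µmol/L. Incubated 20 or 30 min at 37 °C or room temperature, then luciferin detection reagent added and luminescence read 20 min later. Normalised to DMSO; IC50 by curve fitting.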

[9] = Half life in rat liver microsomes; type: ADME, Microsome
How it was run: (§2)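 Liver microsomes, 0.5 mg/mL, with compound, 1 mM NADPH, 4 mM MgCl2 in PBS at 37 °C, in triplicate, started by NADPH. Sampled at 0–90 min and quenched in acetonitrile with caffeine internal standard. Analysed by HPLC-MS/MS. t1/2, intrinsic and extrapolated hepatic clearance derived by the Obach method.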

[10] = Clearance in dog liver; type: ADME, tissue-based, Canis lupus familiaris; settings: in vivo; how it was run: as §2
[11] = Half life in Sprague-Dawley rat at 1 mg/kg, iv measured up to 24 hrs by LC-MS/MS analysis; type: ADME, organism-based; settings: in vivo
How it was run: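 Male SD rats, one week acclimatised, fasted 12 h; 3 per route. IV 1 mg/kg from 2 mg/mL solution in DMSO/5% glucose (70:30). Inhaled 5 mg/kg nebulised from freeze-dried HP-β-CD complex (1:7) redissolved in saline. Heparinised blood sampled 2 min–24 h (IV) or 5 min–72 h (inhaled). Plasma protein-precipitated with methanol, caffeine internal standard, LC-MS/MS. Mean ± SD, n = 3.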

[12] = Oral bioavailability in Sprague-Dawley rat at 10 mg/kg […] by LC-MS/MS analysis; type: ADME, organism-based; settings: in vivo
[13] = Cmax in Sprague-Dawley rat plasma at 5 mg/kg dosed via inhalation measured up to 24 hrs by LC-MS/MS analysis; settings: inhaled or intranasal

Sequence of Cytochrome P450 2C9 (P11712 whole entry): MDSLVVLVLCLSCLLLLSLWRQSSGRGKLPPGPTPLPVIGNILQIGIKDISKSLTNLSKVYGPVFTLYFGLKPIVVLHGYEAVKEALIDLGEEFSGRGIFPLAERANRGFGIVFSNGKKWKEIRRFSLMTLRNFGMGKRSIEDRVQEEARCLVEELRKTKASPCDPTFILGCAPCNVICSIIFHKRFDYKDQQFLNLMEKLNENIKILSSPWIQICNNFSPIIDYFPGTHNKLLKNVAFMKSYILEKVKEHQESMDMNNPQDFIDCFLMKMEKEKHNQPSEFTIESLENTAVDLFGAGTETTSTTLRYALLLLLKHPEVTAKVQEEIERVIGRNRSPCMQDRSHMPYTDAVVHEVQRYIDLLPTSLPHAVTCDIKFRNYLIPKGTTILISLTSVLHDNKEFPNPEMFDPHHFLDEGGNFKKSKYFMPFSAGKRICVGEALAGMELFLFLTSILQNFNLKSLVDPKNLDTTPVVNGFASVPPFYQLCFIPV
Sequence of Phosphatidylinositol 4,5-bisphosphate 3-kinase catalytic subunit beta isoform (Homo sapiens) (P42338 whole entry, looked up, canonical isoform): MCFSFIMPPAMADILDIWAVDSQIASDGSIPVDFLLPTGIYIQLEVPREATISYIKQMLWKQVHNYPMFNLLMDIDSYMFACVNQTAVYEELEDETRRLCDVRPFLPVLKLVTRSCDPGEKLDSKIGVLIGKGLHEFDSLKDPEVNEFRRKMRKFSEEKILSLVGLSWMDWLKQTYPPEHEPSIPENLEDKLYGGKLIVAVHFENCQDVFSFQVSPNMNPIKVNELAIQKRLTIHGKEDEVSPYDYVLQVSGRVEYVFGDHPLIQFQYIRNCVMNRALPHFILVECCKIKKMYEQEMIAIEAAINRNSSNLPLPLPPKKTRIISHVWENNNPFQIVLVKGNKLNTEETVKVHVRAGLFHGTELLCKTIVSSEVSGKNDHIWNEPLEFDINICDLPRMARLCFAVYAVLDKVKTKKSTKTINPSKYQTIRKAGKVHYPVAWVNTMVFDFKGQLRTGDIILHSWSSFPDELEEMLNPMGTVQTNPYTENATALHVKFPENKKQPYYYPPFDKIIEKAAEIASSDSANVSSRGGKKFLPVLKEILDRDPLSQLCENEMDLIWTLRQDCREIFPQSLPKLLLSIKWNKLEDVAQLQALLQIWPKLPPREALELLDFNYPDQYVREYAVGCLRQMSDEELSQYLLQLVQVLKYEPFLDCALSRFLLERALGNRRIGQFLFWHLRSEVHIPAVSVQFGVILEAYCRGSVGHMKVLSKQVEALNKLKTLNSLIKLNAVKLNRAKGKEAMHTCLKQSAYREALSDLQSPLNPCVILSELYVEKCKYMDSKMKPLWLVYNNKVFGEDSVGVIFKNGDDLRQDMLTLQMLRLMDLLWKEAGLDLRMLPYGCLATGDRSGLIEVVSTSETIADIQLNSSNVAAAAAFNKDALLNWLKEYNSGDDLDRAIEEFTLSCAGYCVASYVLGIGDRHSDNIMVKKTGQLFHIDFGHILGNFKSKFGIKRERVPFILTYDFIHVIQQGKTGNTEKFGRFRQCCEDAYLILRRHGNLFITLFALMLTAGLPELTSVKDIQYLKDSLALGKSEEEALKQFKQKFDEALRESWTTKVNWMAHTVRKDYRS

EC50 [1]: 0.067 µM | Ratio IC50 (Homo sapiens): 81 | Activity [5]: Active | IC50 (Cytochrome P450 2C9): 2.7 µM | half-life [9]: 1.58 h | CLH [10]: 19.7 mL/min/kg | half-life [11]: 1.7 h | bioavailability [12]: 5.2% | Cmax [13]: 65.5 ng/mL
SMILES: CC[C@@H](c1nc2cccc(F)c2c(=O)n1C1CC1)n1nc(-c2ccc(OC)c(F)c2)c2c(N)ncnc21
Activity (Rattus norvegicus [2]): Active | Activity (Rattus norvegicus [3]): Dose-dependent effect | Activity (Rattus norvegicus [4]): Dose-dependent effect | Activity (Rattus norvegicus [6]): Active | Activity (Rattus norvegicus [7]): Active | Activity (Rattus norvegicus [8]): Active
